Results taken from ChEMBL document CHEMBL1126254, “Specific inhibition of HIV-1 protease by boronated porphyrins” (J Med Chem, 1992).

Tests used:
[1] = (§1) Cytotoxicity on COS A6 cells in the absence of 10% fetal calf serum(FCS); assay type: functional; conditions: read-out: LD50 (the source's name)
Method in brief: (§2)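 COS A6 cells, which are cloned progeny that constitutively release viral capsids, were cultured without fetal calf serum and exposed to compound. Viability was read by MTT stain assay, and the LD50 was derived from it.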

[2] = molecular target: T1, Human immunodeficiency virus type 1 protease (Human immunodeficiency virus 1, UniProt Q72874); assay: Inhibition of HIV-1 protease in 5%DMSO
Method in brief: (§3)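 Purified recombinant HIV PR activity was followed by cleavage of a decapeptide substrate. Incubation was 30–45 min at 37 °C, and hydrolysis products were quantified by HPLC.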

[3] = molecular target: T1, Human immunodeficiency virus type 1 protease; assay: Inhibition of HIV-1 protease in 10% fetal calf serum(FCS)
Method in brief: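 COS A6 cells, which constitutively release viral capsids, were exposed to inhibitor in Dulbecco's PBS for 15 min. An equal volume of medium with 10% FCS plus inhibitor was then added and incubation continued for 3.75 h. Capsids were isolated from the supernatant, and polyprotein processing was scored as p24 by ELISA.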

[4] = molecular target: Human immunodeficiency virus type 2 pol protein (Human immunodeficiency virus 2, UniProt P88142); assay: Inhibition of HIV-2 protease in 5%DMSO; method in brief: as §3
[5] = molecular target: T1, Human immunodeficiency virus type 1 protease; assay: Inhibitory concentration against HIV-1 protease in the absence of DMSO
Method in brief: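 The water-soluble dipotassium salt was tested against aspartyl proteases with no DMSO present, and IC50 values were determined.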

[6] = test system: COS A6; assay: as §1; assay type: functional; method in brief: as §2
[7] = molecular target: HIV-2 protease (Human immunodeficiency virus 2); assay: Inhibitory concentration against HIV-2 protease in the absence of DMSO

Chain of Human immunodeficiency virus type 2 pol protein (P88142 whole entry): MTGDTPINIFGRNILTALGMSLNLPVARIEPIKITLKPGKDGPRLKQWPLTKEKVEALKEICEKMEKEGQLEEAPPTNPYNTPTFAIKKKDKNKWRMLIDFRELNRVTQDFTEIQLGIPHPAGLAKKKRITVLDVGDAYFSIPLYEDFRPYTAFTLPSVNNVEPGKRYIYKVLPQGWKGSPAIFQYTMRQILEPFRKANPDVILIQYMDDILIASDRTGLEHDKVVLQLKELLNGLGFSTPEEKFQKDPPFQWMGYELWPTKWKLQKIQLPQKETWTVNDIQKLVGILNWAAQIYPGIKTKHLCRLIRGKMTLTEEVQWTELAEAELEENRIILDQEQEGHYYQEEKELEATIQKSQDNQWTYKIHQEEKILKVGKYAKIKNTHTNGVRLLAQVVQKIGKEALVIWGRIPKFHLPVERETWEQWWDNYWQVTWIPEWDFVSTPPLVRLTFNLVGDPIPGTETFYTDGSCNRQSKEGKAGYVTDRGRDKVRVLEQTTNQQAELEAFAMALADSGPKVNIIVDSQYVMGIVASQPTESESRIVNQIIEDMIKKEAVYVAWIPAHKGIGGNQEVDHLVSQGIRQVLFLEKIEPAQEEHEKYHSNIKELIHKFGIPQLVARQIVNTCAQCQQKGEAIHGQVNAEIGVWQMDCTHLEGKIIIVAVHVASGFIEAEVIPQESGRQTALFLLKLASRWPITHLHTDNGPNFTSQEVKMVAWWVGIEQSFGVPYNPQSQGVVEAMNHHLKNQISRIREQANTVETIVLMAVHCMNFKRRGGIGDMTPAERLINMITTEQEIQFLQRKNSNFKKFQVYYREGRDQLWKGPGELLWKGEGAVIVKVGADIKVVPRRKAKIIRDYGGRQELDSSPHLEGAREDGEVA

CC1=C(C(COC(=O)c2ccc(N(C)C)cc2)OC(=O)c2ccc(N(C)C)cc2)c2cc3nc(cc4[nH]c(cc5[nH]c(cc1n2)c(C)c5CCC(=O)O)c(CCC(=O)O)c4C)C(C(COC(=O)c1ccc(N(C)C)cc1)OC(=O)c1ccc(N(C)C)cc1)=C3C (stereo unspecified)
CC50 ([1]; COS A6): > 250 µM | IC50 [2]: 7 µM | IC50 [3]: 75 µM | IC50 [4]: 18 µM

CC1=C(CCC(=O)O)c2cc3[nH]c(cc4[nH]c(cc5nc(cc1n2)C(C)=C5C(COC(=O)C1=CCC1)OC(=O)C1=CCC1)c(C)c4C(COC(=O)C1=CCC1)OC(=O)C1=CCC1)c(C)c3CCC(=O)O (stereo unspecified)
CC50 ([1]; COS A6): 25 µM | IC50 [2]: 0.7 µM | IC50 [3]: 10 µM | IC50 [4]: 1.55 µM | IC50 [5]: 0.9 µM

3-[18-(2-Carboxy-ethyl)-8,13-bis-(1,2-diacetoxy-ethyl)-3,7,12,17-tetramethyl-22,24-dihydro-porphin-2-yl]-propionic acid;Cu complex [listing 1 of 2 here]
LD50 [6]: 80 µM

CC1=C(CCC(=O)O)c2cc3[nH]c(cc4[nH]c(cc5nc(cc1n2)C(C)=C5C(COC(=O)C1=CC1)OC(=O)C1=CC1)c(C)c4C(COC(=O)C1=CC1)OC(=O)C1=CC1)c(C)c3CCC(=O)O (stereo in doubt)
CC50 [1]: 250 µM | IC50 [2]: 12 µM | IC50 [3]: > 150 µM | IC50 [4]: 11 µM

CC1=C(C(O)CO)c2cc3nc(cc4[nH]c(cc5[nH]c(cc1n2)c(C)c5CCC(=O)O)c(CCC(=O)O)c4C)C(C(O)CO)=C3C (stereo unspecified)
CC50 ([1]; COS A6): 250 µM | IC50 [2]: 280 µM | IC50 [3]: > 200 µM | IC50 [4]: 480 µM

CC1=C(C(COC(=O)C23C[C@H]4C[C@@H](C2)C[C@@H](C3)C4)OC(=O)C23C[C@H]4C[C@@H](C2)C[C@@H](C3)C4)c2cc3nc(cc4[nH]c(cc5[nH]c(cc1n2)c(C)c5CCC(=O)O)c(CCC(=O)O)c4C)C(C(COC(=O)C12C[C@H]4C[C@@H](C1)C[C@@H](C2)C4)OC(=O)C12C[C@H]4C[C@@H](C1)C[C@@H](C2)C4)=C3C (stereo partly specified)
CC50 ([1]; COS A6): 250 µM | IC50 [2]: 5 µM | IC50 [4]: 13 µM

CC1=C(C(COC(=O)c2ccccc2)OC(=O)c2ccccc2)c2cc3nc(cc4[nH]c(cc5[nH]c(cc1n2)c(C)c5CCC(=O)O)c(CCC(=O)O)c4C)C(C(COC(=O)c1ccccc1)OC(=O)c1ccccc1)=C3C (stereo unspecified)
CC50 ([1]; COS A6): 250 µM | IC50 [2]: 14 µM | IC50 [3]: > 100 µM | IC50 [4]: 30 µM

CC1=C(C(COC(=O)c2ccc3ccccc3c2)OC(=O)c2ccc3ccccc3c2)c2cc3nc(cc4[nH]c(cc5[nH]c(cc1n2)c(C)c5CCC(=O)O)c(CCC(=O)O)c4C)C(C(COC(=O)c1ccc2ccccc2c1)OC(=O)c1ccc2ccccc2c1)=C3C (stereo unspecified)
CC50 ([1]; COS A6): 250 µM | IC50 [2]: 14 µM | IC50 [3]: > 150 µM | IC50 [4]: 23 µM

3-[18-(2-Carboxy-ethyl)-8,13-bis-(1,2-diacetoxy-ethyl)-3,7,12,17-tetramethyl-22,24-dihydro-porphin-2-yl]-propionic acid;Co complex [listing 1 of 2 here]
LD50 [6]: 150 µM

C=CC1=C(C)c2cc3[nH]c(cc4nc(cc5[nH]c(cc1n2)c(C)c5CCC(=O)O)C(CCC(=O)O)=C4C)c(C)c3C=C [PROTOPORPHYRIN]
CC50 ([1]; COS A6): < 50 µM | IC50 [2]: 300 µM | IC50 [3]: > 200 µM | IC50 [4]: 500 µM

3-[18-(2-Carboxy-ethyl)-8,13-bis-(1,2-diacetoxy-ethyl)-3,7,12,17-tetramethyl-22,24-dihydro-porphin-2-yl]-propionic acid;Mn complex
LD50 [6]: 70 µM

CC[C@H](C)[C@H](NC(=O)[C@H](C(C)C)[C@@H](O)[C@H](O)[C@H](CC1CCCCC1)NC(=O)[C@H](Cc1c[nH]cn1)NC(=O)COc1cccc2ccccc12)C(=O)NCc1ccccn1
CC50 ([1]; COS A6): 45 µM | IC50 [2]: < 0.001 µM | IC50 [3]: 0.75 µM | IC50 [4]: 0.03 µM

3-[18-(2-Carboxy-ethyl)-8,13-bis-(1,2-diacetoxy-ethyl)-3,7,12,17-tetramethyl-22,24-dihydro-porphin-2-yl]-propionic acid;Cu complex [listing 2 of 2 here]
IC50 [7]: 0.47 µM

3-[18-(2-Carboxy-ethyl)-8,13-bis-(1,2-diacetoxy-ethyl)-3,7,12,17-tetramethyl-22,24-dihydro-porphin-2-yl]-propionic acid;Co complex [listing 2 of 2 here]
IC50 [3]: 25 µM
